pEC50, pIC50, pKi: −log10 of the molar value. Active and inactive are the calls of the source. No cut-off for these calls is given here.

Test [1] addresses T1, Vasopressin V2 receptor (Homo sapiens, UniProt P30518). Put plainly: Displacement of [3H]vasopressin from human V2 receptor expressed in CHO cells. Type of test: cell-based.
For the next test, the target named is Vasopressin V1a receptor (Homo sapiens, UniProt P37288). Put plainly: Displacement of [3H]vasopressin from human V1a receptor expressed in CHO cells. Type of test: cell-based. In short, it runs like this:
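Membrane receptors from CHO cells expressing human V1a were used in a radioligand competition binding format. Ki values come from triplicate assays.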

The next test is filed under the species Homo sapiens. As to the kind of experiment: Selectivity for human V1a receptor to human V2 receptor.
Test [2] addresses T1, Vasopressin V2 receptor. As to the kind of experiment: Intrinsic activity at human V2 receptor expressed in CHO cells assessed as increase in cAMP level relative to arginine vasopressin. Type of test: functional, cell-based. In short, it runs like this: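 CHO cells stably expressing human V2 receptors, grown in α-MEM with 10% FBS, serum-starved 24 h. Compound added in α-MEM with 1 mmol/L IBMX and 0.1% BSA, 10 min at 37 °C. Cells lysed in PBS with 0.2% Triton X-100; cAMP read by HTRF. Maximum response expressed as % of AVP maximum (100%); triplicate.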

The test system of the next test is Rattus norvegicus. Put plainly: Antidiuretic effect in iv dosed water-loaded Wistar rat assessed as suppression of urinary excretion within 4 hrs. The conditions noted are these: Urine. Type of test: functional, organism-based.
The target in test [3] is T1, Vasopressin V2 receptor. Put plainly: Agonist activity at human V2 receptor expressed in CHO cells assessed as increase in cAMP level. Type of test: functional, cell-based. In short, it runs like this:
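CHO cells stably expressing human V2 were grown in α-MEM with 10% FBS and 0.1% amethopterin at 37 °C, then serum-starved for 24 h. Compound was added in α-MEM with 1 mmol/L IBMX and 0.1% BSA for 10 min at 37 °C. Cells were lysed in PBS with 0.2% Triton X-100 and cAMP was read by HTRF. EC50 was derived by logistic regression; Emax was expressed as % of the AVP maximum. Assays were run in triplicate.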

Another test addresses Cytochrome P450 2C9 (Homo sapiens, UniProt P11712). Put plainly: Inhibition of recombinant CYP2C9 by fluorescent P450 inhibition assay.
The next test deals with Cytochrome P450 2C19 (Homo sapiens, UniProt P33261). As to the kind of experiment: Inhibition of recombinant CYP2C19 by fluorescent P450 inhibition assay.
Chain of Cytochrome P450 2C19 (P33261 whole entry): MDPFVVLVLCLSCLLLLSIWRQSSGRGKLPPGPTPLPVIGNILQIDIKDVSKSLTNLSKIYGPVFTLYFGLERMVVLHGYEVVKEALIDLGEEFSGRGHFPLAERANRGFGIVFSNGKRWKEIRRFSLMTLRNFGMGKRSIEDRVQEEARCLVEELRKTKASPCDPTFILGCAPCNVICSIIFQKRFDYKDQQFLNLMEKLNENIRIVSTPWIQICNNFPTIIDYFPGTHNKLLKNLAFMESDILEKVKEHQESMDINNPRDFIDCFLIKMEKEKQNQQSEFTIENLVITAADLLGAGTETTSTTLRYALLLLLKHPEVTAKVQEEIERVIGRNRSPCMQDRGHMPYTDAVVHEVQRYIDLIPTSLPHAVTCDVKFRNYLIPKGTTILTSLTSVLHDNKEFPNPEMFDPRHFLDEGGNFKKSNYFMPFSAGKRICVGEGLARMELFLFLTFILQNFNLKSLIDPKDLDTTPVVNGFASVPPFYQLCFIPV
A further test addresses Cytochrome P450 3A4 (Homo sapiens, UniProt P08684). Put plainly: Inhibition of CYP3A4 in human liver microsome assessed as 1'-hydroxymidazolam formation by competitive inhibition assay.
A further test addresses Cytochrome P450 2D6 (Homo sapiens, UniProt P10635). As to the kind of experiment: Inhibition of recombinant CYP2D6 by fluorescent P450 inhibition assay.

T1 sequence (P30518 whole entry): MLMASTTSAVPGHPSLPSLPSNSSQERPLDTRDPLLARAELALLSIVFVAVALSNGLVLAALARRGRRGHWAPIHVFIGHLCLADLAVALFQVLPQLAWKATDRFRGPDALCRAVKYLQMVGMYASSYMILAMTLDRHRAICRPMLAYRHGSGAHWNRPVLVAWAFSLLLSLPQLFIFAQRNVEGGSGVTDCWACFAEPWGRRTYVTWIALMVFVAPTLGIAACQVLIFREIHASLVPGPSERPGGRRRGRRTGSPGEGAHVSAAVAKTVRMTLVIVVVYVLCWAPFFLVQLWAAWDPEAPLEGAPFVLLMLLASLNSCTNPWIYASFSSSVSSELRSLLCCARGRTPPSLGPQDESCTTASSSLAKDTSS
Chain of Vasopressin V1a receptor (P37288 whole entry): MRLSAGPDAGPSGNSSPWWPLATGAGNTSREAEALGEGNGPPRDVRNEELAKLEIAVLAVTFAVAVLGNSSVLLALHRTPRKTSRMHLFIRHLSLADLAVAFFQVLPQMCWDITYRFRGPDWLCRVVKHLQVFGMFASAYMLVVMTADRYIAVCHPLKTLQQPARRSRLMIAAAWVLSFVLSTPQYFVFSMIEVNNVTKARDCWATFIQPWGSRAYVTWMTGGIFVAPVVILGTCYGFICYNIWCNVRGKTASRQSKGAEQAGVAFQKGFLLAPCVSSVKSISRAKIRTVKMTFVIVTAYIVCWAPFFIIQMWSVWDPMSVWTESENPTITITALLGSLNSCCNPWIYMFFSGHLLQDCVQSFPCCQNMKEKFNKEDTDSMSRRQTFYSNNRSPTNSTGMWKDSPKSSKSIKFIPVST
Chain of Cytochrome P450 2C9 (P11712 whole entry): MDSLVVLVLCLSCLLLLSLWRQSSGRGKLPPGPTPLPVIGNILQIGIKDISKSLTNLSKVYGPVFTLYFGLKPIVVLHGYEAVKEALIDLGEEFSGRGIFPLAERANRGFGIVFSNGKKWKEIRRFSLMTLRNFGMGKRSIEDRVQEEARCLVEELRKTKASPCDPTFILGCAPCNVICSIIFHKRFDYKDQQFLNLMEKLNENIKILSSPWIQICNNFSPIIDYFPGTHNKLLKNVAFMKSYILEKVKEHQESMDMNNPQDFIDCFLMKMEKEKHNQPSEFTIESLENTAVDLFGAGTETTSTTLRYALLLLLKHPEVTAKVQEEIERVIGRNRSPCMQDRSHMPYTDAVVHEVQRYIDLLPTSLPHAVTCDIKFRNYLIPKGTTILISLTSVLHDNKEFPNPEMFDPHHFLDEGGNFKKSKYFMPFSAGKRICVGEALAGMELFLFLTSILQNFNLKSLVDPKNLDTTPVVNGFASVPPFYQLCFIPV
Chain of Cytochrome P450 3A4 (P08684 whole entry): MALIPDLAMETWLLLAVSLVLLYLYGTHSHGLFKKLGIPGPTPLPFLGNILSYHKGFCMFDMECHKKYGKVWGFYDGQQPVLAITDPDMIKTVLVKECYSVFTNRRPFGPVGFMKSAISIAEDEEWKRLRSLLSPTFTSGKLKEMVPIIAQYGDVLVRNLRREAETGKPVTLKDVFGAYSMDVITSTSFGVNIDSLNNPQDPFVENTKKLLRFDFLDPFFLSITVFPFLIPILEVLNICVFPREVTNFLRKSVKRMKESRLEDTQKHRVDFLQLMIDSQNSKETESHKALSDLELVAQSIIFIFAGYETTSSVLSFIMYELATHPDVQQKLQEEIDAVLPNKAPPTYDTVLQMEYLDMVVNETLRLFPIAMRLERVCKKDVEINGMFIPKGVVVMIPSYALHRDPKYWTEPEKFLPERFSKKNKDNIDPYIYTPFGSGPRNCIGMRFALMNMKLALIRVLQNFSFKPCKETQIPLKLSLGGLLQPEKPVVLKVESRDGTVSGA
Chain of Cytochrome P450 2D6 (P10635 whole entry): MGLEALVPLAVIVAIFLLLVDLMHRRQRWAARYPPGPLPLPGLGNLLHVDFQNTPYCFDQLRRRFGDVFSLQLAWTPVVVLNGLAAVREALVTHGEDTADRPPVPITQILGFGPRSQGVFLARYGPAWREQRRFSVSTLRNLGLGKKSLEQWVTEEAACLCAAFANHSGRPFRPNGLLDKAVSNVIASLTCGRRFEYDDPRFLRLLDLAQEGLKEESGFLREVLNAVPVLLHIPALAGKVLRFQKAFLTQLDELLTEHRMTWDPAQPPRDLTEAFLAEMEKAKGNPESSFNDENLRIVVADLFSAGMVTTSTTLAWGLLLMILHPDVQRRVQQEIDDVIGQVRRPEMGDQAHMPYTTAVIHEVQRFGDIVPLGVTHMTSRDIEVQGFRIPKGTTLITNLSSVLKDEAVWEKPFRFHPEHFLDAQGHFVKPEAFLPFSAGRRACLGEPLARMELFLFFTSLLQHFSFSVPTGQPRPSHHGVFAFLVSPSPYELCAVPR

Regarding `Cc1ccn(-c2ccc(C(=O)N3CCC(F)(F)/C(=C\C(=O)NCc4cccc(N(C)C)n4)c4ccccc43)c(Cl)c2)n1`, the pKi on Vasopressin V2 receptor [1] is 7.96; at Vasopressin V1a receptor, 7.32. For the same compound, in the test filed under Homo sapiens, the Ratio Ki worked out at 4.4.

Turning to `COc1cccc(CNC(=O)/C=C2/c3ccccc3N(C(=O)c3ccc(-n4ccc(C)n4)cc3Cl)CCC2(F)F)n1`, the negative-log Ki (pKi) at Vasopressin V2 receptor [1] is 7.80; on Vasopressin V1a receptor, 7.33. Moreover, the Ratio Ki in the test filed under Homo sapiens stood at 2.9.

As to `Cc1ccn(-c2ccc(C(=O)N3CCC(F)(F)/C(=C\C(=O)NCCN(C)C)c4ccccc43)c(Cl)c2)n1`, the pKi at Vasopressin V2 receptor [1] was 7.28; on Vasopressin V1a receptor it was 7.23. Also, in the test filed under Homo sapiens, the Ratio Ki was determined as 1.1.

Turning to `Cc1ccn(-c2ccc(C(=O)N3CCC(F)(F)/C(=C\C(=O)NCCO)c4ccccc43)c(Cl)c2)n1`, at Vasopressin V2 receptor [2], the Emax was 93.9%. The values for the pKi on Vasopressin V2 receptor [1] and at Vasopressin V1a receptor were 8.01 and 7.55, respectively. The result in the test with Rattus norvegicus was Active. For the same compound, the pEC50 on Vasopressin V2 receptor [3] was 8.20.

As for `Cc1ccn(-c2ccc(C(=O)N3CCC(F)(F)/C(=C\C(=O)NCc4nc5ccccc5s4)c4ccccc43)c(Cl)c2)n1`, the values for the pKi at Vasopressin V2 receptor [1] and on Vasopressin V1a receptor were 7.96 and 7.26, respectively. Also, the Ratio Ki in the test listed under Homo sapiens came to 5.

As to `Cc1ccn(-c2ccc(C(=O)N3CCC(F)(F)/C(=C\C(=O)NCc4ccco4)c4ccccc43)c(Cl)c2)n1`, the pKi on Vasopressin V2 receptor [1] is 7.57; on Vasopressin V1a receptor, 7.14. Besides, the Ratio Ki in the test listed under Homo sapiens turned out to be 2.7.

Consider `Cc1ccn(-c2ccc(C(=O)N3CCC(F)(F)/C(=C\C(=O)NCc4cccnc4)c4ccccc43)c(Cl)c2)n1`, for which the figures for the pKi at Vasopressin V2 receptor [1] and on Vasopressin V1a receptor were 7.68 and 7.40, respectively. In addition, the Ratio Ki in the test listed under Homo sapiens amounted to 1.9.

In the case of `Cc1ccn(-c2ccc(C(=O)N3CCC(F)(F)/C(=C\C(=O)NCc4ccncc4)c4ccccc43)c(Cl)c2)n1`, the results for the pKi at Vasopressin V2 receptor [1] and at Vasopressin V1a receptor were 7.70 and 7.82, respectively. For the same compound, in the test filed under Homo sapiens, the Ratio Ki is 0.75.

For the compound `Cc1ccn(-c2ccc(C(=O)N3CCC(F)(F)/C(=C\C(=O)NCC(N)=O)c4ccccc43)c(Cl)c2)n1`, the pKi at Vasopressin V2 receptor [1] was 7.96; on Vasopressin V1a receptor it was 7.40. Besides, the Ratio Ki in the test listed under Homo sapiens came to 3.6.

For the compound `Cc1cccc(CNC(=O)/C=C2/c3ccccc3N(C(=O)c3ccc(-n4ccc(C)n4)cc3Cl)CCC2(F)F)n1`, at Vasopressin V1a receptor, the negative logarithm of the Ki (pKi) was 7.52. In addition, the Ratio Ki in the test filed under Homo sapiens was 5.4.

Consider `Cc1ccn(-c2ccc(C(=O)N3CCC(F)(F)/C(=C\C(=O)NCc4cccc(C#N)n4)c4ccccc43)c(Cl)c2)n1`, for which the figures for the pKi on Vasopressin V2 receptor [1] and at Vasopressin V1a receptor were 8.13 and 7.66, respectively. Further, in the test listed under Homo sapiens, the Ratio Ki stood at 3.

In the case of `CCCNC(=O)/C=C1/c2ccccc2N(C(=O)c2ccc(-n3ccc(C)n3)cc2Cl)CCC1(F)F`, the results for the pKi on Vasopressin V2 receptor [1] and on Vasopressin V1a receptor were 7.74 and 7.89, respectively. Also, the Ratio Ki in the test filed under Homo sapiens stood at 0.72.

Regarding `Cc1ccn(-c2ccc(C(=O)N3CCC(F)(F)/C(=C\C(=O)NCc4nc5ccccc5[nH]4)c4ccccc43)c(Cl)c2)n1`, the figures for the pKi at Vasopressin V2 receptor [1] and at Vasopressin V1a receptor were 7.92 and 7.14, respectively. Besides, the Ratio Ki in the test filed under Homo sapiens was determined as 6.

With `Cc1ccn(-c2ccc(C(=O)N3CCC(F)(F)/C(=C\C(=O)NCc4ccccn4)c4ccccc43)c(Cl)c2)n1`, at Vasopressin V1a receptor, the pKi was 7.59.

In the case of `Cc1ccn(-c2ccc(C(=O)N3CCC(F)(F)/C(=C\C(=O)NCC(=O)O)c4ccccc43)c(Cl)c2)n1`, the values for the pKi at Vasopressin V2 receptor [1] and on Vasopressin V1a receptor were 7.66 and 6.64, respectively. Besides, the Ratio Ki in the test listed under Homo sapiens amounted to 10.

Consider `Cc1ccn(-c2ccc(C(=O)N3CCC(F)(F)/C(=C\C(=O)NCc4ccccc4)c4ccccc43)c(Cl)c2)n1`, for which the pKi at Vasopressin V2 receptor [1] was 7.72; at Vasopressin V1a receptor, 7.37. Also, in the test filed under Homo sapiens, the Ratio Ki turned out to be 2.3.

As to `Cc1ccn(-c2ccc(C(=O)N3CCC(F)(F)/C(=C\C(N)=O)c4ccccc43)c(Cl)c2)n1`, the pKi at Vasopressin V2 receptor [1] was 7.48; on Vasopressin V1a receptor, 6.72. For the same compound, the Ratio Ki in the test listed under Homo sapiens worked out at 5.8.

For the compound `Cc1ccn(-c2ccc(C(=O)N3CCC(F)(F)/C(=C\C(=O)NCc4cccnn4)c4ccccc43)c(Cl)c2)n1`, the maximal effect (Emax) at Vasopressin V2 receptor [2] was 86.4%. Also, the figures for the pKi at Vasopressin V2 receptor [1] and on Vasopressin V1a receptor were 8.47 and 7.37, respectively. Besides, the outcome in the test with Rattus norvegicus was Active. Further, the pEC50 at Vasopressin V2 receptor [3] was 7.80.

As to `Cc1ccn(-c2ccc(C(=O)N3CCC(F)(F)/C(=C\C(=O)O)c4ccccc43)c(Cl)c2)n1`, the pIC50 on Cytochrome P450 2C9 is less than 4.70; on Cytochrome P450 2C19, less than 4.70; on Cytochrome P450 3A4, less than 4.70; at Cytochrome P450 2D6 it was 4.96. Further, on Vasopressin V2 receptor [2], the Emax is 92.4%. In addition, the pKi at Vasopressin V2 receptor [1] is 7.60; at Vasopressin V1a receptor, 5.20. In the test with Rattus norvegicus, the result was inactive. Further, the pEC50 on Vasopressin V2 receptor [3] is 8.38. In addition, in the test listed under Homo sapiens, the Ratio Ki worked out at 252.

With `Cc1ccn(-c2ccc(C(=O)N3CCC(F)(F)/C(=C\C(=O)NCc4cnccn4)c4ccccc43)c(Cl)c2)n1`, the pKi on Vasopressin V2 receptor [1] was 7.85; on Vasopressin V1a receptor it was 7.24. Also, in the test listed under Homo sapiens, the Ratio Ki stood at 4.1.

As for `Cc1ccn(-c2ccc(C(=O)N3CCC(F)(F)/C(=C\C(=O)NCc4nccs4)c4ccccc43)c(Cl)c2)n1`, the pKi on Vasopressin V2 receptor [1] is 7.96; at Vasopressin V1a receptor, 7.37. For the same compound, in the test listed under Homo sapiens, the Ratio Ki was 3.9.

For `Cc1ccn(-c2ccc(C(=O)N3CCC(F)(F)/C(=C\C(=O)NCc4cccc(N)n4)c4ccccc43)c(Cl)c2)n1`, the results for the pKi at Vasopressin V2 receptor [1] and at Vasopressin V1a receptor were 8.00 and 7.42, respectively. The Ratio Ki in the test filed under Homo sapiens stood at 3.8.

Turning to `Cc1ccn(-c2ccc(C(=O)N3CCC(F)(F)/C(=C\C(=O)NCc4ccncn4)c4ccccc43)c(Cl)c2)n1`, the pKi at Vasopressin V2 receptor [1] is 7.96; at Vasopressin V1a receptor it was 7.36. In addition, the Ratio Ki in the test filed under Homo sapiens was determined as 4.
